Measured values: ChEMBL document CHEMBL1153851, “(+/-)-3,4-Dihydroxy-8,9-methylenedioxypterocarpan and derivatives: cytotoxic effect on human leukemia cell lines” (Eur J Med Chem, 2009)

Tests used:
[1] = test system: Daudi; assay: Cytotoxicity against human Daudi cells assessed as cell viability after 72 hrs by MTT assay; assay type: functional, cell-based
Outline: (§1)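 Cells were kept in RPMI 1640 with 5 × 10^-5 M β-mercaptoethanol, 25 mM Hepes (pH 7.4) and 10% heat-inactivated FCS. Daudi received 20% FCS, and Lucena I received 60 nM vincristine to maintain resistance. Cells were seeded at 2 × 10⁴ cells/mL with compound (0.1–50) for 72 h at 37 °C, 5% CO₂. MTT (5 mg/mL stock) was added for 3 h, formazan was dissolved in DMSO, and A490 was read. Triplicate points; mean of ≥3 experiments.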

[2] = Toxicity against PHA-activated human peripheral lymphocytes assessed as cell viability after 72 hrs by MTT assay; assay type: cell-based, Lymphocyte
Outline: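 PBMC from healthy-volunteer heparinized blood were isolated by Ficoll-Hypaque gradient and resuspended at 10⁶ cells/mL in supplemented RPMI 1640. They were stimulated with PHA and exposed to compound at 2.5–10 µM for 72 h. Controls received diluent without PHA. Viability was read by MTT. Triplicate points; mean ± SD of ≥3 experiments.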

[3] = test system: K562; assay: Cytotoxicity against human K562 cells assessed as cell viability after 72 hrs by MTT assay; assay type: functional, cell-based; conditions: K562, 72 h; outline: as §1
[4] = Cytotoxicity against human K562-Lucena 1 cells assessed as cell viability after 72 hrs by MTT assay; assay type: functional, cell-based; conditions: K562-Lucena 1, 72 h; outline: as §1
[5] = test system: HL-60; assay: Cytotoxicity against human HL60 cells assessed as cell viability after 72 hrs by MTT assay; assay type: functional, cell-based; conditions: HL-60, 72 h; outline: as §1
[6] = test system: Jurkat; assay: Cytotoxicity against human Jurkat cells assessed as cell viability after 72 hrs by MTT assay; assay type: functional, cell-based; outline: as §1

| Compound | IC50 [1] | IC50 at 72 h [2] | IC50 [3] | IC50 [4] | IC50 [5] | IC50 [6] |
| --- | --- | --- | --- | --- | --- | --- |
| O=C1C=CC2=C(OC[C@@H]3c4cc5c(cc4O[C@H]23)OCO5)C1=O (racemic) | 0.9 µM | 2.4 µM |  |  |  |  |
| Oc1cc2c(cc1O)[C@@H]1Oc3cc4c(cc3[C@@H]1CO2)OCO4 |  |  | > 20 µM | > 50 µM | > 20 µM |  |
| Oc1ccc2c(c1O)OC[C@@H]1c3cc4c(cc3O[C@H]21)OCO4 | 2.8 µM |  | 3 µM | 3.7 µM | 2.1 µM | 7.6 µM |
| COc1cc2c(cc1O)[C@H]1COc3c(ccc(O)c3O)[C@H]1O2 (racemic) |  |  | > 10 µM | > 20 µM | 6.4 µM |  |
| Oc1ccc2c(c1)OC[C@@H]1c3cc4c(cc3O[C@H]21)OCO4 [(+)-MAACKIAIN] |  |  | > 50 µM | > 50 µM | > 50 µM |  |
